# From ChEMBL document CHEMBL4308833, “A Thieno[2,3- d]pyrimidine Scaffold Is a Novel Negative Allosteric Modulator of the Dopamine D2 Receptor” (J Med Chem, 2018)
# The source made the active and inactive calls. The calls are words filed in the database; no cut-off is given here.
# Experiments:
# [1] = biological target: D(2) dopamine receptor (Homo sapiens) (UniProt P14416); assay: Displacement of [3H]Raclopride from recombinant human D2L receptor expressed in Flp-In CHO cell membranes after 2 to 3 hrs by microbeta counting method
# D(2) dopamine receptor (Homo sapiens), sequence (P14416 whole entry): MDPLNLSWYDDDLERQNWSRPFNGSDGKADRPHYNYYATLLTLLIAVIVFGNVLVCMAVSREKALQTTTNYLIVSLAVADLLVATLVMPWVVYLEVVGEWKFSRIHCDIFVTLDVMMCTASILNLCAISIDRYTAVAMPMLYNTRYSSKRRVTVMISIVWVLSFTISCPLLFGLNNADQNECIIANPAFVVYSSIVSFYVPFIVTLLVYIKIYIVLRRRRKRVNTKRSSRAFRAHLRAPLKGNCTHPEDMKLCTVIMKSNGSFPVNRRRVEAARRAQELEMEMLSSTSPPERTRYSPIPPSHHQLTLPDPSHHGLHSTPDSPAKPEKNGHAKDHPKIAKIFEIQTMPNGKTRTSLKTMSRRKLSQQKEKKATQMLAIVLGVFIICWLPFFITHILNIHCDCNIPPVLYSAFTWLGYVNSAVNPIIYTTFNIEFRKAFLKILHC
# In short: (§1)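 hD2LR FlpIn CHO membrane homogenate (15 µg protein) was co-incubated with 0.5 nM [3H]raclopride and test compound at 10^-3 to 10^-7 M (half-log dilutions from DMSO stock, in duplicate). Incubation was 2-3 h at 25 °C in HEPES buffer, pH 7.4. Nonspecific binding was defined with 10 µM haloperidol. Filtration was followed by scintillation counting. KB and cooperativity α were obtained from an allosteric ternary complex model.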
# [2] = biological target: D(2) dopamine receptor (Homo sapiens) (UniProt P14416); assay: (§2) Negative allosteric modulation of recombinant human D2L receptor expressed in Flp-In CHO cells assessed as inhibition of dopamine-induced reduction in forskolin stimulated cAMP accumulation by measuring co-operativity factor up to 100 uM preincubated for 30 mins followed by forskolin stimulation and measured after 30 mins by BRET assay; format: functional, cell-based
# [3] = biological target: D(2) dopamine receptor (Homo sapiens) (UniProt P14416); assay: as §2, with “factor” for “factor up to 100 uM”; format: functional, cell-based
# [4] = biological target: D(2) dopamine receptor (Homo sapiens) (UniProt P14416); assay: as §2, with “modulation of dopamine efficacy” for “co-operativity factor up to 100 uM”; format: functional, cell-based
# [5] = biological target: D(2) dopamine receptor (Homo sapiens) (UniProt P14416); assay: Negative allosteric modulation of recombinant human D2L receptor expressed in Flp-In CHO cells assessed as inhibition of dopamine-induced reduction in forskolin stimulated cAMP accumulation preincubated for 30 mins followed by forskolin stimulation and measured after 30 mins by BRET assay; format: functional, cell-based
# [6] = biological target: D(2) dopamine receptor (Homo sapiens) (UniProt P14416); assay: Displacement of [3H]Raclopride from recombinant human D2L receptor expressed in Flp-In CHO cell membranes assessed as co-operativity factor after 2 to 3 hrs by microbeta counting method; in short: as §1
Kb [1] [µM],pKb [1],inhibition [2],Activity [3],log(activity) [3],log(activity) [4],Kb [5] [µM],pKb [5],Activity [4],Activity [6],log(activity) [6],Compound
50,4.3,inactive,,,,,,,,,FC(F)(F)c1cccc(Nc2nc(CN3CCOCC3)nc3sc(Cc4ccccc4)cc23)c1
35,4.45,inactive,,,,,,,,,CCN(CC)c1nc(CC2CCOCC2)nc2sc3c(c12)CCCC3
59,4.23,,0.13,-0.9,0,11.4,4.95,,,,FC(F)(F)c1cccc(Nc2nc(CN3CCOCC3)nc3sc4c(c23)CCC4)c1
22,4.66,inactive,,,,,,,,,FC(F)(F)c1cccc(Oc2nc(CN3CCOCC3)nc3sc4c(c23)CCCC4)c1
,,inactive,,,,,,,,,O=c1[nH]cnc2sc3c(c12)CCCC3
99,4,,,0,-0.95,7.46,5.13,0.11,,,c1ccc(Nc2nc(CN3CCOCC3)nc3sc4c(c23)CCCC4)cc1
39,4.41,,0.34,-0.46,-0.22,6.98,5.16,0.6,,,FC(F)(F)c1cccc(Nc2nc(CN3CCCCC3)nc3sc4c(c23)CCCC4)c1
13,4.89,,0.21,-0.68,-0.4,1.63,5.79,0.4,,,FC(F)(F)c1cccc(Nc2nc(CCCN3CCOCC3)nc3sc4c(c23)CCCC4)c1
45.8,4.34,,0.13,-0.9,0,5.37,5.27,,,,FC(F)(F)c1cccc(Nc2nc(CN3CCOCC3)nc3sc(C4CCCCC4)cc23)c1
30,4.51,,0.68,-0.17,-0.84,4.9,5.31,0.15,,,CN(C)c1nc(CN2CCOCC2)nc2sc(Cc3ccccc3)cc12
70,4.16,,0.23,-0.63,0,0.981,6.01,,,,FC(F)(F)c1cccc(Nc2nc(CCN3CCOCC3)nc3sc4c(c23)CCCC4)c1
17,4.76,,,0,-3,1.92,5.72,,,,CCN(CC)c1ncnc2sc3c(c12)CCCC3
35,4.45,,0.06,-1.22,-3,2.81,5.55,,,,Oc1cccc(Nc2nc(CN3CCOCC3)nc3sc4c(c23)CCCC4)c1
48,4.32,,0.19,-0.73,-0.53,8.02,5.1,0.29,,,COc1cccc(Nc2nc(CN3CCOCC3)nc3sc4c(c23)CCCC4)c1
63,4.2,,0.37,-0.43,0,0.8,6.13,,,,FC(F)(F)c1cccc(Nc2ncnc3sccc23)c1
,,,,0,-0.4,8.39,5.08,0.4,,,Fc1cccc(Nc2nc(CN3CCOCC3)nc3sc4c(c23)CCCC4)c1
19,4.71,,0.13,-0.88,-1.21,1.4,5.85,0.06,,,FC(F)(F)c1cccc(Nc2nc(CCCCN3CCOCC3)nc3sccc23)c1
23,4.65,,,0,-0.89,4.6,5.31,0.13,0.1,-1.01,CCN(CC)c1ncnc2sccc12
